Test results as given in ChEMBL document CHEMBL1154419, “Pharmacodynamic effects of telavancin against methicillin-resistant and methicillin-susceptible Staphylococcus aureus strains in the presence of human albumin or serum and in an in vitro kinetic model” (Antimicrob Agents Chemother, 2007).
≈ marks a conversion by molar mass, not a printed value. Calls of active or inactive are those of the source. The calls are words filed in the database; no cut-off is given here.

Tests used:
[1] = tested on: Staphylococcus aureus; test: Antibacterial activity against methicillin-resistant Staphylococcus aureus ATCC 33591 after 18 to 24 hrs by macrodilution technique; type: functional
In short: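 Broth macrodilution per CLSI, run in triplicate on separate occasions. Twofold serial drug dilutions in broth, inoculum approx. 5 × 10⁵ CFU/ml, 37°C for 18 to 24 h. MIC taken as the lowest concentration with no visible growth.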

[2] = tested on: Staphylococcus aureus; test: Antibacterial activity against methicillin-susceptible Staphylococcus aureus ATCC 13709 assessed as bacterial killing at 0.5 to 50 times MIC after 24 hrs; type: functional
In short: (§1)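 Static time-kill in M-H broth, in M-H broth with 40 g/liter fatty-acid-free purified human albumin, or in M-H broth with inactivated 50% human serum. Inoculum approx. 5 × 10⁵ CFU/ml, drug at 0.5, 1, 2.5, 5, 10, 25 and 50× MIC, 37°C. Samples at 0, 3, 6, 12 and 24 h plated on blood agar, counted after 24 h. Detection limit 5 × 10¹ CFU/ml. Run in duplicate.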

[3] = tested on: Staphylococcus aureus; test: Antibacterial activity against methicillin-resistant Staphylococcus aureus ATCC 33591 assessed as bacterial regrowth at 0.5 times MIC after 24 hrs in presence of human albumin; type: functional, organism-based; in short: as §1
[4] = tested on: Staphylococcus aureus; test: Antibacterial activity against methicillin-resistant Staphylococcus aureus ATCC 33591 assessed as bacterial regrowth at 1 times MIC after 24 hrs in presence of human albumin; type: functional, organism-based; in short: as §1
[5] = tested on: Staphylococcus aureus; test: Antibacterial activity against methicillin-susceptible Staphylococcus aureus ATCC 13709 assessed as bacterial killing at 0.5 to 50 times MIC after 24 hrs in presence of 50% human serum; type: functional, organism-based
[6] = tested on: Staphylococcus aureus; test: Antibacterial activity against methicillin-resistant Staphylococcus aureus ATCC 33591 assessed as change in bacterial burden at 10 mg/liter after 24 hrs; type: functional
In short: (§2)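 In vitro kinetic model: spinner flask with 0.45-μm filter and prefilter, stirred, M-H broth at 37°C, starting inoculum approx. 5 × 10⁵ CFU/ml. Single initial drug dose of 1.0 to 40 mg/liter, with flow set to give a half-life of approx. 8 h. Viable counts at 0, 2, 4, 6, 8, 12 and 24 h. Duplicate runs per strain and concentration.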

[7] = tested on: Staphylococcus aureus; test: Antibacterial activity against methicillin-resistant Staphylococcus aureus ATCC 33591 assessed as change in bacterial burden at 10 mg/liter after 8 hrs; type: functional; in short: as §2
[8] = tested on: Staphylococcus aureus; test: Antibacterial activity against methicillin-susceptible Staphylococcus aureus ATCC 13709 assessed as change in bacterial burden at 5 mg/liter after 4 hrs; type: functional
[9] = tested on: Staphylococcus aureus; test: Antibacterial activity against methicillin-susceptible Staphylococcus aureus ATCC 13709 assessed as change in bacterial burden at 5 mg/liter after 2 hrs; type: functional
[10] = Cmax in human at 10 mg/kg once daily; type: ADME, organism-based; design: dose 10 mg/kg; details: in vivo
[11] = tested on: Staphylococcus aureus; test: Antibacterial activity against methicillin-resistant Staphylococcus aureus ATCC 33591 assessed as change in bacterial burden at 20 mg/liter after 8 hrs; type: functional; in short: as §2
[12] = tested on: Staphylococcus aureus; test: Antibacterial activity against methicillin-resistant Staphylococcus aureus ATCC 33591 assessed as change in bacterial burden at 40 mg/liter after 4 hrs; type: functional; in short: as §2
[13] = tested on: Staphylococcus aureus; test: Antibacterial activity against methicillin-susceptible Staphylococcus aureus ATCC 13709 assessed as change in bacterial burden at 40 mg/liter after 24 hrs; type: functional
[14] = tested on: Staphylococcus aureus; test: Antibacterial activity against methicillin-susceptible Staphylococcus aureus ATCC 13709 assessed as change in bacterial burden at 20 mg/liter after 6 hrs; type: functional; in short: as §2
[15] = tested on: Staphylococcus aureus; test: Antibacterial activity against methicillin-susceptible Staphylococcus aureus ATCC 13709 assessed as change in bacterial burden at 10 mg/liter after 12 hrs; type: functional
[16] = tested on: Staphylococcus aureus; test: Antibacterial activity against methicillin-susceptible Staphylococcus aureus ATCC 13709 assessed as change in bacterial burden at 10 mg/liter after 8 hrs; type: functional
[17] = tested on: Staphylococcus aureus; test: Antibacterial activity against methicillin-susceptible Staphylococcus aureus ATCC 13709 assessed as change in bacterial burden at 5 mg/liter after 24 hrs; type: functional
[18] = tested on: Staphylococcus aureus; test: Antibacterial activity against methicillin-susceptible Staphylococcus aureus ATCC 13709 assessed as change in bacterial burden at 5 mg/liter after 6 hrs; type: functional

## CCCCCCCCCCNCCN[C@@]1(C)C[C@H](O[C@H]2[C@H](Oc3c4cc5cc3Oc3ccc(cc3Cl)[C@@H](O)[C@@H](NC(=O)[C@@H](CC(C)C)NC)C(=O)N[C@@H](CC(N)=O)C(=O)N[C@H]5C(=O)N[C@H]3C(=O)N[C@H](C(=O)N[C@H](C(=O)O)c5cc(O)c(CNCP(=O)(O)O)c(O)c5-c5cc3ccc5O)[C@H](O)c3ccc(c(Cl)c3)O4)O[C@H](CO)[C@@H](O)[C@@H]2O)O[C@@H](C)[C@H]1O [TELAVANCIN]
[1]
  MIC: 1 µg/mL (≈ 0.57 µM)
[2]
  LCK: >3
[3]
  Activity: Active
[4]
  Activity: Active
[5]
  Activity: Active
[6]
  deltalog10CFU/ml: -5.1
[7]
  deltalog10CFU/ml: -3.8
[8]
  deltalog10CFU/ml: -2.3
[9]
  deltalog10CFU/ml: -1.2
[10]
  Cmax: 5200 ng/mL
[11]
  deltalog10CFU/ml: -3.5
[12]
  deltalog10CFU/ml: -2.7
[13]
  deltalog10CFU/ml: -4.7
[14]
  deltalog10CFU/ml: -3.9
[15]
  deltalog10CFU/ml: -4.5
[16]
  deltalog10CFU/ml: -4.3
[17]
  deltalog10CFU/ml: -4.7
[18]
  deltalog10CFU/ml: -3.4
